Only some compounds are listed: those with a hit (about 2% of all), similar ones and a draw of the others.
PLCg1 inh: inhibitors of human phospholipase C gamma1. P19174. purified PLC-gamma1, fluorogenic substrate, fluorescence. inhibition, % at 12.2 µM. 0.84% of 370,000 active. AID 720700
PLCb3 inh: PLC-beta3 (human) inhibition, primary screen; Q01970; Purified PLC-beta3, fluorogenic substrate, fluorescence; inhibition, % at 12.2 µM; 0.18% of 370,000 active; AID 720704; in the data active = inhibition above about 11%
VIM-2 inhibitor: inhibitors of Pseudomonas aeruginosa VIM-2 metallo-beta-lactamase. AID 1527. inhibition, % at 5.6 µM. 0.89% of 290,000 active. purified VIM-2, nitrocefin hydrolysis, epi-absorbance fluorescence;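 active = inhibition above the mean of all tested compounds plus 3 SD, cutoff set per screening run, cut at about 7.5% in these data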;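 also: red hydrolysis product quenches plate fluorescence so inhibitors raise well fluorescence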
PvdQ inh: P. aeruginosa PvdQ acylase inhibition; inhibition, % at 10 µM; 0.063% of 340,000 active; purified PvdQ acylase, fluorescence plate reader; in the data active = inhibition above about 30%, passing the limit was not always enough
IMP-1 inhibitor: inhibitors of Pseudomonas aeruginosa IMP-1 metallo-beta-lactamase. purified IMP-1, nitrocefin hydrolysis, epi-absorbance fluorescence. inhibition, % at 5.6 µM. 0.45% of 290,000 active;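 active = inhibition above the mean plus 3 SD of all compounds in the same screening run, cut at about 4.5% in these data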
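Assay system: purified recombinant IMP-1 beta-lactamase. Input: IMP-1 0.2 nM before substrate addition. Buffer or medium: Zinc- and detergent-supplemented HEPES buffer, pH 7.1. Schedule: 25 °C, 15 min preincubation, 25 min reaction. Signal: Epi-absorbance fluorescence, 480 nm excitation, 530 nm emission. Evaluation: percent inhibition from optical density relative to buffer-blank wells.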
PLCg1 ctr: PLC-gamma1 inhibition, counter-screen for PLC-beta3 hits; inhibition, % at 12.3 µM; shares compounds with PLCg1 inh; 3.1% of 3,300 active; purified PLC-gamma1, fluorogenic substrate, fluorescence
PLCb3 confirm: human PLC-beta3 inhibition, confirmation; AID 743261; purified PLC-beta3, fluorogenic substrate fluorescence; inhibition, % at 12.3 µM; 1% of 3,300 active; shares compounds with PLCg1 inh; in the data active = inhibition above about 11%
A number is an active result; n = inactive; x = no result shown. Rule as the data show it, unless noted: active = inhibition above about 9.5%; inactive = the rest.

SMILES	PLCg1 inh	PLCb3 inh	VIM-2 inhibitor	PvdQ inh	IMP-1 inhibitor	PLCg1 ctr	PLCb3 confirm
O=[N+]([O-])c1nccn1CC(O)CO (stereo unspecified)	10	n	x	x	x	n	n
CCOC(=O)[C@H](CCc1ccccc1)N[C@@H](C)C(=O)N1C(C(=O)O)C[C@@H]2CCC[C@@H]21 (stereo partly specified)	10	n	x	n	x	n	n
O=C(NC1CCCCN(Cc2cccc(C(F)(F)F)c2)C1=O)c1ccc(Cl)c(Cl)c1 (stereo unspecified)	n	n	x	x	x	x	x
COc1ccc2c(c1)CCCN2C(=O)C1CCCN(S(=O)(=O)c2ccc(C(C)(C)C)cc2)C1 (stereo unspecified)	n	n	x	x	x	x	x
CC(=O)CC[C@H]1CC[C@]2(CCCN(Cc3nccn3C)C2)O1	n	n	x	x	x	x	x
CC1(C)CC(N2CCCC2)=CC(=[N+]2CCCCC2)C1	12.2	n	n	n	n	n	n
COC(=O)[C@]12C[C@H](CC(=O)NCCCCc3ccccc3)C(=O)N(Cc3cccc4ccccc34)C1=C[C@H](C1CCCC1)O[C@@H]2C	n	n	x	x	x	x	x
Cc1cc(NC(=O)COc2ccccc2C(N)=O)no1	9.5	n	x	n	x	n	n
CC1(C)CC(NCCN2CCN(C3=CC(=C(C#N)C#N)CC(C)(C)C3)CC2)=CC(=C(C#N)C#N)C1	n	n	n	n	n	x	x
CC(C)c1ccc(S(=O)(=O)N2CCN(C(=O)CCNS(=O)(=O)c3ccccc3F)CC2)cc1	18	n	x	n	x	n	n
Cc1nnc(SCC(=O)NC2CCCc3ccccc32)n1-c1ccccc1 (stereo unspecified)	11.1	n	n	n	n	n	n
CN(C)c1nc2c(c(=O)[nH]c(=O)n2C)n1Cc1ccccc1Br	11	n	n	n	n	n	n
C=CCN1[C@H](CC(C)C)COc2cc(N3CCSCC3)ccc2S1(=O)=O	n	n	x	x	x	x	x
O=C1OC(Cc2ccccc2)(c2ccccc2)c2ccccc21 (stereo unspecified)	11	11	x	x	x	n	n
CCOc1ccc(CCNC(=O)c2[nH]c(C)c(C(C)=O)c2C)cc1OCC	9.8	n	n	n	n	n	n
O=C(OC12CCCN(C1)/C(=C/c1ccc(Cl)cc1)C2)c1ccc(F)cc1 (stereo unspecified)	n	n	x	x	x	x	x
CCCCn1c(C(C)NC(=O)COC)nc2ccccc21 (stereo unspecified)	10	n	n	n	n	n	n
COC(=O)[C@@]1(C(C)C)N=C(c2cc(OC)c(OC)c(OC)c2)[C@]2(O1)C(=O)N(Cc1cn(Cc3ccccc3)nn1)c1ccc(F)cc12	n	n	x	x	x	x	x
CCn1c(=O)n2n(c1=O)[C@]1(C=C(C)C2)CN(Cc2ccc(OC)cc2OC)C(NC(=O)c2ccccc2)=N1	n	n	x	x	x	x	x
c1cnc(SCC2CCCCC2)c(-c2nc3ccccc3[nH]2)c1	n	n	x	x	x	x	x
C=CC[C@H]1c2ccccc2[C@H]2N3N=Cc4ccccc4[C@H]3[C@H](CCCC)C(=O)N2N1C(=O)c1ccccc1	n	n	x	x	x	x	x
CC(C)OP(=O)(O)C(C)NC(=O)OCc1ccccc1 (stereo unspecified)	n	n	x	x	x	x	x
O=C1CC2c3cc(Br)ccc3CCN2C(=O)CN1Cc1ccccc1 (stereo unspecified)	n	n	x	x	x	x	x
CC(=O)c1ccc(NS(=O)(=O)c2ccc([N+](=O)[O-])cc2)cc1	n	17	x	n	x	n	n
COc1ccc(CC(=O)N/N=C/c2cccn2-c2ccc([N+](=O)[O-])cc2)cc1OC	11.8	n	n	n	n	n	n
SMILES	PLCg1 inh	PLCb3 inh	VIM-2 inhibitor	PvdQ inh	IMP-1 inhibitor	PLCg1 ctr	PLCb3 confirm
Clc1ccccc1Nc1nnc(-c2ccncc2)s1	n	n	n	n	n	x	x
CCn1cc(C(=O)O)c(=O)c2cnc(N3CCN(C(=S)NC(=O)c4ccc(Cl)cc4Cl)CC3)nc21	10.0	n	n	n	n	n	n
O=C(Nc1cccc(S(=O)(=O)C(F)F)c1)c1ccc(S(=O)(=O)N2CCOCC2)cc1	n	13	n	n	n	n	n
COC(=O)[C@H]1C[C@@]2(O)CN(S(=O)(=O)c3ccc(C)cc3)C[C@@]2(OC(=O)NCc2ccccc2)C[C@H]1C(=O)OC	n	n	x	x	x	x	x
COC(=O)CCCCCCCCC(O)CN(C)C (stereo unspecified)	n	n	n	n	n	x	x
CCOc1ccccc1C(=O)N/N=C/c1cccc2cccnc12	14.0	n	9.2	n	n	n	n
CCOC(=O)c1oc2ccccc2c1COC(=O)C(C)NC(=O)c1ccco1 (stereo unspecified)	10	n	x	n	x	n	n
COC(=O)[C@]12CCCCC=C1N(Cc1ccc(Cl)cc1Cl)C(=O)[C@H](CC(=O)N1CCC(c3ccccc3)CC1)C2	12	n	x	x	x	n	n
COc1ccc(NC(=O)C2CCN(C(=O)c3cccs3)CC2)cc1	9.6	n	n	n	n	n	n
O=c1c2[nH]c3ccccc3c2ncn1CCN1CCOCC1	9.6	n	n	n	n	n	n
Cc1ccc(C(=O)NCC(=O)NCC(=O)OCC(=O)c2ccc(F)cc2)cc1	13.2	n	n	n	n	n	n
CC(NCc1ccco1)C(=O)N1CCN(c2ccc(F)cc2)CC1 (stereo unspecified)	n	n	x	x	x	x	x
O=C(OC12CCCN(C1)/C(=C/c1ccc(Cl)cc1)C2)C1CCCC1 (stereo unspecified)	n	n	x	x	x	x	x
O=C(NCc1ccccc1)c1cc(C2CCCCN2C(=O)c2ccc3c(c2)CCO3)on1 (stereo unspecified)	11.5	n	x	x	x	n	n
CC1CCCN(C(=O)c2ccc(NS(=O)(=O)c3cccc([N+](=O)[O-])c3)cc2)C1 (stereo unspecified)	16	n	x	n	x	n	n
COc1ccc(Cl)c2c1[nH]c1nc(SCc3cccnc3)nnc12	n	n	n	n	n	x	x
C=CCOC(=O)N[C@H](c1ccc(-c2ccccc2)cc1)[C@H](C)/C=C/CC(=O)OC	n	n	x	x	x	x	x
CCCCCNC(=O)[C@@H]1CSC2c3ccccc3C(=O)N21 (stereo partly specified)	13	n	n	n	n	n	n
Cc1cccc(NC(=O)C2(c3cccs3)CCOCC2)c1	n	n	n	n	n	x	x
COc1ccc(N2CCN(C(=O)CSc3nnc4c5cc(C)ccc5n(C)c4n3)CC2)cc1	n	n	n	n	n	x	x
O=C(COc1ccc(F)cc1)c1ccc2c(c1)CCCC2	9.5	n	n	n	n	n	n
CCOc1ccc(/C=C(\C)C(=O)c2c(C)cc(C)[nH]c2=O)cc1	12	n	n	n	n	n	n
